The record followed here is ChEMBL document CHEMBL2146388, “Sinularosides A and B, bioactive 9,11-secosteroidal glycosides from the South China Sea soft coral Sinularia humilis Ofwegen” (J Nat Prod, 2012).

The structures appear in SMILES notation. Active and inactive are the calls of the source. No cut-off for these calls is given here.

One test concerns Escherichia coli. Kind of test: Antibacterial activity against Escherichia coli assessed as zone of inhibition at 0.05 mg by agar diffusion method. It is filed as functional. The settings on record: read-out: IZ. In a few lines:
(§1)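 Compound is dissolved in acetone at 1.0 mg/mL, and 0.05 mg is applied to a sterile 9 mm filter disk. The disk is placed on NB agar and sprayed with a bacterial suspension. Read-out is the inhibition zone around the disk. Acetone serves as the solvent control.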
A general note: In agar diffusion tests the substance spreads into inoculated agar from a disc or well.

The next test has as its system Priestia megaterium. Kind of test: Antibacterial activity against Bacillus megaterium assessed as zone of inhibition at 0.05 mg by agar diffusion method. Format: functional. The conditions noted are these: read-out: IZ. In a few lines: as §1
A further test has as its system Microbotryum violaceum. In words: Antifungal activity against Microbotryum violaceum assessed as zone of inhibition at 0.05 mg by agar diffusion method. The conditions noted are these: read-out: IZ. Format: functional. In a few lines:
(§2)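 Fungi are grown on MPY medium. A 9 mm sterile filter disk is loaded with 0.05 mg of compound (50 μL of a 1.0 mg/mL acetone solution), laid on the agar, and then sprayed with a fungal suspension. The inhibition zone is scored, with an acetone control.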

The next test relates to Zymoseptoria tritici. Kind of test: Antifungal activity against Septoria tritici assessed as zone of inhibition at 0.05 mg by agar diffusion method. It is filed as functional. The conditions noted are these: read-out: IZ. In a few lines:
as §2

The next test has as its system [Chlorella] fusca. In words: Antimicrobial activity against Chlorella fusca assessed as zone of inhibition at 0.05 mg by agar diffusion method. Format: functional. The settings on record: Scenedesmus fuscus; read-out: IZ. In a few lines: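 The microalga Chlorella fusca is tested on CP medium. A sterile 9 mm paper disk carries 0.05 mg of compound from a 1.0 mg/mL acetone solution and is placed on the agar, which is then sprayed with the algal suspension. The zone of growth inhibition is recorded, with acetone as control.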

The subject of another test is HepG2. In words: Cytotoxicity against human HepG2 cells by MTT assay. It is filed as functional, cell-based. In a few lines: (§3)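 Growth inhibition is read colorimetrically by a modified MTT method on HepG2 or Caco-2 cells. Adriamycin is the positive control. IC50 is reported.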
The subject of another test is Caco-2. Kind of test: Cytotoxicity against human Caco2 cells by MTT assay. Format: functional, cell-based. In a few lines:
as §3
(In general: Tetrazolium assays rely on reduction of a dye to a coloured formazan, in cell work by metabolically active cells.)

As for `CC1(C)S[C@@H]2[C@H](NC(=O)Cc3ccccc3)C(=O)N2[C@H]1C(=O)O` [PENICILLIN G], the zone of inhibition at 50 µg/disc in the test with Escherichia coli is 20 mm; with Priestia megaterium, 28 mm.

Turning to `C=C(CC[C@@H](C)[C@H]1CC[C@@H]([C@@H]2CC=C3C[C@@H](O[C@@H]4O[C@@H](C)[C@@H](O)[C@@H](O)[C@@H]4O)CC[C@]3(C)C2=O)[C@]1(C)CCO)C(C)C` [SINULAROSIDE A], the zone of inhibition at 50 µg/disc came to 17 mm with Microbotryum violaceum; 14 mm with Zymoseptoria tritici; 0 mm with Escherichia coli; 30 mm with Priestia megaterium; 12 mm in test [Chlorella] fusca. Moreover, the “growth inhibition (GI)” value in the test with HepG2 and in the test on Caco-2 was “inactive” each time.

As for `CC(=O)N1CCN(c2ccc(OCC3COC(Cn4ccnc4)(c4ccc(Cl)cc4Cl)O3)cc2)CC1` (configuration not stated) [KETOCONAZOLE], the zone of inhibition at 50 µg/disc was 15 mm with Microbotryum violaceum and 14 mm with Zymoseptoria tritici.

As to `CN[C@@H]1[C@H](O[C@H]2[C@H](O[C@H]3[C@H](O)[C@@H](O)[C@H](N=C(N)N)[C@@H](O)[C@@H]3N=C(N)N)O[C@@H](C)[C@]2(O)C=O)O[C@@H](CO)[C@H](O)[C@H]1O` [STREPTOMYCIN], the zone of inhibition at 50 µg/disc stood at 25 mm in the test on Escherichia coli and 30 mm in the test on Priestia megaterium.

Consider `C=C(CC[C@@H](C)[C@H]1CC[C@@H]([C@@H]2CC=C3C[C@@H](O[C@@H]4O[C@@H](C)[C@@H](OC(C)=O)[C@@H](O)[C@@H]4O)CC[C@]3(C)C2=O)[C@]1(C)CCO)C(C)C` [SINULAROSIDE B], for which the zone of inhibition at 50 µg/disc with Microbotryum violaceum amounted to 17 mm; with Zymoseptoria tritici, 15 mm; in the test with Escherichia coli, 0 mm; in the test with Priestia megaterium it was 30 mm; in test [Chlorella] fusca, 14 mm. The “growth inhibition (GI)” value with HepG2 and with Caco-2 was “inactive” throughout.

The term IC50 denotes the point on the concentration scale where inhibition reaches its midpoint. Read a low IC50 as greater potency in that assay. Regarding `COc1cccc2c1C(=O)c1c(O)c3c(c(O)c1C2=O)C[C@@](O)(C(=O)CO)C[C@@H]3O[C@H]1C[C@H](N)[C@H](O)[C@H](C)O1` [DOXORUBICIN], the IC50 in the test on HepG2 and in the test with Caco-2 was 2.7 µM each time.
